# Results from ChEMBL document CHEMBL2203189, “Synthesis and pharmacology of 1-alkyl-3-(1-naphthoyl)indoles: steric and electronic effects of 4- and 8-halogenated naphthoyl substituents” (Bioorg Med Chem, 2012).
# Calls of active or inactive are those of the source.
# Columns and labels:
# [1] = target: T1, Cannabinoid receptor 1 (Homo sapiens, UniProt P21554); experiment: Displacement of [3H]CP55940 from human CB1 receptor expressed in HEK293 cells after 1 hr by liquid scintillation spectrophotometry; type: cell-based
# T1 sequence (P21554 whole entry): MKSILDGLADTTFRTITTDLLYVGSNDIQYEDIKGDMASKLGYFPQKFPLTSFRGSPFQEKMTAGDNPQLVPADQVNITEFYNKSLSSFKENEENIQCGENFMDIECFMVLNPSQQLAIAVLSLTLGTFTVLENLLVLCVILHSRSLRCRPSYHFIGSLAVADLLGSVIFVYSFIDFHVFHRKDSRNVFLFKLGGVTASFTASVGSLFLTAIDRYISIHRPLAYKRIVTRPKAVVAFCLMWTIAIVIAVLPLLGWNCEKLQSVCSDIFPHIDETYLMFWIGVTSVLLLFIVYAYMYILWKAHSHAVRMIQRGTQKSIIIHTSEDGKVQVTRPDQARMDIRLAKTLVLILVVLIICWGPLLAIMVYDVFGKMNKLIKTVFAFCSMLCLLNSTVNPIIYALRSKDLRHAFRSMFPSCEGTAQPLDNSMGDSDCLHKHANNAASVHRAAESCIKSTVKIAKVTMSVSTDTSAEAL
# How it was run: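 Membranes (50 µg) from HEK-293 cells stably expressing human CB1, cultured in DMEM/10% FBS. Incubated with 0.5 nM [3H]CP55,940 and test compound at 1 nM–10 µM in buffer with BSA (5 mg/mL), 1 h at 30 °C. Nonspecific binding defined with excess unlabelled CP55,940. Filtered through GF/B, then scintillation counting.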
# [2] = target: Cannabinoid receptor 2 (Homo sapiens, UniProt P34972); experiment: Displacement of [3H]CP55940 from human CB2 receptor expressed in CHO cells after 1 hr by liquid scintillation spectrophotometry; type: cell-based
# Chain of Cannabinoid receptor 2 (P34972 whole entry): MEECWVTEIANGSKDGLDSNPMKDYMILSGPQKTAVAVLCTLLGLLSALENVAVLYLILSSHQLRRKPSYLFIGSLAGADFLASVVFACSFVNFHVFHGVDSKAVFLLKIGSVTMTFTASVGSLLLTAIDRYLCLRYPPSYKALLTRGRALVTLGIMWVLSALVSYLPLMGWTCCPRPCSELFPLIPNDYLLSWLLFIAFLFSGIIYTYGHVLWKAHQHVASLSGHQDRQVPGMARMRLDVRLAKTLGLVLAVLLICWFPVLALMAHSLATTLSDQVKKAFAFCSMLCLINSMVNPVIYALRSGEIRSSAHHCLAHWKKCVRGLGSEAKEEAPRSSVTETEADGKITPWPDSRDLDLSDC
# How it was run: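 Membranes (50 µg) from CHO cells stably expressing human CB2, cultured in DMEM/10% fetal calf serum. Incubated with 0.5 nM [3H]CP55,940 and test compound at 1 nM–10 µM with BSA (5 mg/mL), 1 h at 30 °C. Nonspecific binding defined with excess unlabelled CP55,940. GF/B filtration, then scintillation counting.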
# [3] = species: Homo sapiens; experiment: Selectivity ratio of Ki for human CB1 receptor to Ki for human CB2 receptor
# [4] = tested on: Mus musculus; experiment: Locomotor activity in Harlan ICR mouse assessed as inhibition of activity level at 66 umol/kg, iv from 5 to 15 mins by spontaneous locomotor activity test relative to vehicle treated control; type: functional
# How it was run: (§1)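 Male ICR mice, n = 6 per dose, single probe dose iv in emulphor–ethanol–saline 1:1:18. Photocell beam interruptions recorded over 10 min, at 5–15 min after dosing. Result given as % inhibition relative to the vehicle group.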
# [5] = tested on: Mus musculus; experiment: Antinociceptive activity in Harlan ICR mouse assessed as latency to heat-induced tail flicking at 66 umol/kg, iv at 20 mins relative to control; type: functional
# [6] = tested on: Mus musculus; experiment: Hypothermic activity in Harlan ICR mouse assessed as change in rectal temperature at 66 umol/kg, iv at 30 mins; type: functional
# How it was run: (§2)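 Male ICR mice, n = 6 per dose. Single probe dose iv in emulphor–ethanol–saline 1:1:18. Rectal temperature taken with a thermistor probe at 25 mm depth before dosing and at 30 min. Result given as change from pre-injection value (°C).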
# [7] = tested on: Mus musculus; experiment: Locomotor activity in Harlan ICR mouse assessed as inhibition of activity level at 27 umol/kg, iv from 5 to 15 mins by spontaneous locomotor activity test relative to vehicle treated control; type: functional; how it was run: as §1
# [8] = tested on: Mus musculus; experiment: Antinociceptive activity in Harlan ICR mouse assessed as latency to heat-induced tail flicking at 27 umol/kg, iv at 20 mins relative to control; type: functional
# [9] = tested on: Mus musculus; experiment: Hypothermic activity in Harlan ICR mouse assessed as change in rectal temperature at 27 umol/kg, iv at 30 mins; type: functional; how it was run: as §2
# [10] = tested on: Mus musculus; experiment: Locomotor activity in Harlan ICR mouse assessed as inhibition of activity level at 6.9 umol/kg, iv from 5 to 15 mins by spontaneous locomotor activity test relative to vehicle treated control; type: functional
# How it was run: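 Spontaneous activity in male ICR mice (18–25 g) after one iv tail-vein probe dose in 1:1:18 emulphor–ethanol–saline. Photocell beam interruptions (16 beams per chamber) recorded over 10 min, 5–15 min after dosing. Reported as % inhibition relative to the vehicle group. n = 6 per dose.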
# [11] = tested on: Mus musculus; experiment: Antinociceptive activity in Harlan ICR mouse assessed as latency to heat-induced tail flicking at 6.9 umol/kg, iv at 20 mins relative to control; type: functional
# [12] = tested on: Mus musculus; experiment: Hypothermic activity in Harlan ICR mouse assessed as change in rectal temperature at 6.9 umol/kg, iv at 30 mins; type: functional
# How it was run: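 Male ICR mice, 18–25 g, dosed iv in the tail vein with a single probe dose in emulphor–ethanol–saline 1:1:18. Rectal thermistor probe inserted to 25 mm. Baseline read before injection and again at 30 min. Reported as the change from pre-injection temperature (Δ°C). n = 6 per dose.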
# [13] = tested on: Mus musculus; experiment: Induction of catalepsy in Harlan ICR mouse at 6.9 umol/kg, iv at 40 mins measured for 5 mins by ring immobility test; type: functional
# How it was run: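 Ring test on male ICR mice given one probe dose iv (tail vein; 1:1:18 emulphor–ethanol–saline). At 40 min each mouse is placed on a 5.5 cm ring 16 cm high and scored over 5 min by blinded observers. Up to 5 escapes allowed; data dropped if escapes occur before 2.5 min. Immobility index = time motionless/300 s × 100. n = 6 per dose.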
# [14] = tested on: Mus musculus; experiment: Locomotor activity in Harlan ICR mouse assessed as inhibition of activity level at 86 umol/kg, iv from 5 to 15 mins by spontaneous locomotor activity test relative to vehicle treated control; type: functional; how it was run: as §1
# [15] = tested on: Mus musculus; experiment: Antinociceptive activity in Harlan ICR mouse assessed as latency to heat-induced tail flicking at 86 umol/kg, iv at 20 mins relative to control; type: functional
# [16] = tested on: Mus musculus; experiment: Hypothermic activity in Harlan ICR mouse assessed as change in rectal temperature at 86 umol/kg, iv at 30 mins; type: functional, organism-based; how it was run: as §2
# [17] = tested on: Mus musculus; experiment: Locomotor activity in Harlan ICR mouse assessed as inhibition of activity level at 80 umol/kg, iv from 5 to 15 mins by spontaneous locomotor activity test relative to vehicle treated control; type: functional; how it was run: as §1
# [18] = tested on: Mus musculus; experiment: Antinociceptive activity in Harlan ICR mouse assessed as latency to heat-induced tail flicking at 80 umol/kg, iv at 20 mins relative to control; type: functional
# [19] = tested on: Mus musculus; experiment: Hypothermic activity in Harlan ICR mouse assessed as change in rectal temperature at 80 umol/kg, iv at 30 mins; type: functional; how it was run: as §2
# [20] = tested on: Mus musculus; experiment: Induction of catalepsy in Harlan ICR mouse at 80 umol/kg, iv at 40 mins measured for 5 mins by ring immobility test; type: functional
# How it was run: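 Male ICR mice given a single iv probe dose in emulphor–ethanol–saline 1:1:18. At 40 min placed on a 5.5 cm ring raised 16 cm and observed for 5 min by blinded raters. Up to 5 escapes allowed; mice escaping before 2.5 min excluded. Immobility index = time motionless / 300 s × 100.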
# [21] = tested on: Mus musculus; experiment: Locomotor activity in Harlan ICR mouse assessed as inhibition of activity level at […], iv from 5 to 15 mins by spontaneous locomotor activity test relative to vehicle treated control; type: functional
# [22] = tested on: Mus musculus; experiment: Antinociceptive activity in Harlan ICR mouse assessed as latency to heat-induced tail flicking at […], iv at 20 mins relative to control; type: functional
# [23] = tested on: Mus musculus; experiment: Hypothermic activity in Harlan ICR mouse assessed as change in rectal temperature at […], iv at 30 mins; type: functional
# [24] = tested on: Mus musculus; experiment: Induction of catalepsy in Harlan ICR mouse at […], iv at 40 mins measured for 5 mins by ring immobility test; type: functional
# [25] = tested on: Mus musculus; experiment: Locomotor activity in Harlan ICR mouse assessed as inhibition of activity level at 68 umol/kg, iv from 5 to 15 mins by spontaneous locomotor activity test relative to vehicle treated control; type: functional; how it was run: as §1
# [26] = tested on: Mus musculus; experiment: Antinociceptive activity in Harlan ICR mouse assessed as latency to heat-induced tail flicking at 68 umol/kg, iv at 20 mins relative to control; type: functional, organism-based
# [27] = target: T1, Cannabinoid receptor 1; experiment: Activation of human CB1 receptor expressed in HEK293 cells assessed as [35S]GTPgamma binding after 90 mins by liquid scintillation spectrophotometry; type: functional, cell-based
# How it was run: (§3)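 Membranes from HEK-293 cells stably expressing human CB1, pelleted at 50,000g and taken up in Tris-HCl pH 7.4 with MgCl2, EGTA and NaCl. 10 µg protein with BSA, 20 µM GDP, 0.1 nM [35S]GTPγS and graded test concentrations, 90 min at 30 °C. 2 µM CP55,940 run as internal standard; basal without agonist, nonspecific with 10 µM GTPγS. Filtration, then scintillation counting.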
# [28] = tested on: Mus musculus; experiment: Locomotor activity in iv dosed Harlan ICR mouse from 5 to 15 mins by spontaneous locomotor activity test; type: functional
# [29] = tested on: Mus musculus; experiment: Antinociceptive activity in iv dosed Harlan ICR mouse assessed as latency to heat-induced tail flicking at 20 mins; type: functional
# How it was run: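 Male ICR mice, 18–25 g, n = 6 per dose. Multiple doses iv by tail vein in emulphor–ethanol–saline 1:1:18. Tail-flick latency at 20 min, 10 s cutoff, expressed as %MPE.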
# [30] = tested on: Mus musculus; experiment: Hypothermic activity in iv dosed Harlan ICR mouse assessed as change in rectal temperature at 30 mins; type: functional; settings: 0.5 h
# [31] = tested on: Mus musculus; experiment: Induction of catalepsy in iv dosed Harlan ICR mouse at 40 mins measured for 5 mins by ring immobility test; type: functional
# [32] = target: T1, Cannabinoid receptor 1; experiment: Activation of human CB1 receptor expressed in HEK293 cells assessed as [35S]GTPgamma binding after 90 mins by liquid scintillation spectrophotometry relative to CP55940; type: functional, cell-based; how it was run: as §3
# [33] = tested on: Mus musculus; experiment: Locomotor activity in Harlan ICR mouse at 30 mg/kg, iv from 5 to 15 mins by spontaneous locomotor activity test in the presence of rimonabant; type: functional, organism-based; set-up: dose 30 mg/kg
# [34] = tested on: Mus musculus; experiment: Antinociceptive activity in Harlan ICR mouse assessed as latency to heat-induced tail flicking at 30 mg/kg, iv at 20 mins in the presence of rimonabant; type: functional, organism-based; set-up: dose 30 mg/kg
# [35] = tested on: Mus musculus; experiment: Hypothermic activity in Harlan ICR mouse assessed as change in rectal temperature at 30 mg/kg, iv at 30 mins in the presence of rimonabant; type: functional, organism-based; set-up: dose 30 mg/kg
# [36] = tested on: Mus musculus; experiment: Induction of catalepsy in Harlan ICR mouse at 30 mg/kg, iv 40 mins measured for 5 mins by ring immobility test in the presence of rimonabant; type: functional, organism-based; set-up: dose 30 mg/kg
# [37] = tested on: Mus musculus; experiment: Locomotor activity in Harlan ICR mouse assessed as inhibition of activity level at 91 umol/kg, iv from 5 to 15 mins by spontaneous locomotor activity test relative to vehicle treated control; type: functional; how it was run: as §1
# [38] = tested on: Mus musculus; experiment: Hypothermic activity in Harlan ICR mouse assessed as change in rectal temperature at 91 umol/kg, iv at 30 mins; type: functional; how it was run: as §2
# [39] = tested on: Mus musculus; experiment: Antinociceptive activity in Harlan ICR mouse assessed as latency to heat-induced tail flicking at 91 umol/kg, iv at 20 mins relative to control; type: functional
compound,measurement,setting,value
CCCn1c(C)c(C(=O)c2ccc(I)c3ccccc23)c2ccccc21,Ki,[1],501 nM
same,Ki,[2],20 nM
same,Ratio Ki,[3],25
same,inhibition in vivo at 66 µmol/kg,[4],74%
same,Activity,[5],60%
same,Activity,[6],-3%
CCCCCn1cc(C(=O)c2ccc(Cl)c3ccccc23)c2ccccc21,Ki,[1],2.3 nM
same,Ki,[2],2.8 nM
same,Ratio Ki,[3],0.8
same,inhibition in vivo at 27 µmol/kg,[7],82%
same,Activity,[8],90%
same,Activity,[9],-4.9%
CCCCCn1c(C)c(C(=O)c2cccc3cccc(Br)c23)c2ccccc21,Ki,[1],54 nM
same,Ki,[2],10 nM
same,Ratio Ki,[3],5.5
same,inhibition in vivo at 6.9 µmol/kg,[10],79%
same,Activity,[11],100%
same,Activity,[12],-3.7%
same,Activity,[13],53%
CCCn1cc(C(=O)c2cccc3cccc(Cl)c23)c2ccccc21,Ki,[1],642 nM
same,Ki,[2],134 nM
same,Ratio Ki,[3],4.8
same,inhibition in vivo at 86 µmol/kg,[14],68%
same,Activity,[15],72%
same,Activity,[16],inactive
CCCCCn1cc(C(=O)c2cccc3cccc(Cl)c23)c2ccccc21,Ki,[1],23 nM
same,Ki,[2],10 nM
same,Ratio Ki,[3],2.3
same,inhibition in vivo at 80 µmol/kg,[17],94%
same,Activity,[18],100%
same,Activity,[19],-6.9%
same,Activity,[20],92%
CCCn1cc(C(=O)c2ccc(I)c3ccccc23)c2ccccc21,Ki,[1],140 nM
same,Ki,[2],6.6 nM
same,Ratio Ki,[3],21
same,inhibition in vivo at […],[21],10%
same,Activity,[22],26%
same,Activity,[23],-1.7%
same,Activity,[24],2%
CCCn1cc(C(=O)c2cccc3cccc(I)c23)c2ccccc21,Ki,[1],2960 nM
same,Ki,[2],152 nM
same,Ratio Ki,[3],19
same,inhibition in vivo at 68 µmol/kg,[25],-25%
same,Activity,[26],inactive
C=C1CC[C@@H]2[C@@H](C1)c1ccc(C(C)(C)CCCCCC)cc1OC2(C)C,Activity,[27],inactive
CCCn1c(C)c(C(=O)c2ccc(F)c3ccccc23)c2ccccc21,Ki,[1],530 nM
same,Ki,[2],38 nM
same,Ratio Ki,[3],14
same,ED50,[28],9.6 µmol/kg
same,ED50,[29],11.9 µmol/kg
same,ED50,[30],30.1 µmol/kg
same,ED50,[31],23.2 µmol/kg
same,Emax,[32],59%
same,Activity,[33],inactive
same,Activity,[34],inactive
same,Activity,[35],inactive
same,Activity,[36],inactive
CCCn1cc(C(=O)c2ccc(F)c3ccccc23)c2ccccc21,Ki,[1],240 nM
same,Ki,[2],33 nM
same,Ratio Ki,[3],7
same,inhibition in vivo at 91 µmol/kg,[37],67%
same,Activity,[38],-3.3%
same,Activity,[31],inactive
same,Activity,[39],59%
